Residues, ends and D or L forms follow the SMILES beside them. *: point of attachment. Succinyl(O17-estradiol) = C[C@]12CC[C@@H]3c4ccc(O)cc4CC[C@H]3[C@@H]1CC[C@@H]2OC(=O)CCC(=O)*
Experiments:
Mus musculus [1] = test: Antiosteoporosis activity in ovariectomized ICR mouse assessed as calcium content in femur at 110.3 nmol/kg, po treated for 4 weeks measured after 1 day of last treatment by o-methyl-phenolphthalein; assay type: functional
How it was run: (§1)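 Female mice, ovariectomized (sham: laparotomy only); from day 5 post-surgery dosed orally once daily with 110.3 nmol/kg in 0.2 ml 0.5% carboxymethylcellulose for 4 weeks (vehicle to OVX/sham). Left femur taken the day after the last dose, cleaned of muscle, length measured, defatted in chloroform–methanol (2:1, 2×3 h), dried 120 °C 6 h and weighed, ashed 800 °C 8 h and weighed. Mineral content = ash/dry weight; femur ash dissolved in 6 N HCl, diluted, calcium by o-methylphenolphthalein complexone. n = 12.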

Mus musculus [2] = test: Toxicity in ovariectomized ICR mouse assessed as effect on uterine weight at 110.3 nmol/kg, po treated for 4 weeks measured after 1 day of last treatment; assay type: organism-based; details: in vivo, 24 h
How it was run: (§2)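 OVX mice dosed orally once daily with 110.3 nmol/kg in 0.5% carboxymethylcellulose for 4 weeks. The day after the last dose, mice were anesthetized with pentobarbital (40.0 mg/kg ip) and killed; uteri, lungs, livers and spleens were removed and weighed directly and their morphology noted.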

Mus musculus [3] = test: Antiosteoporosis activity in ovariectomized ICR mouse assessed as calcium level in serum at 110.3 nmol/kg, po treated for 4 weeks measured after 1 day of last treatment by o-methyl-phenolphthalein method; assay type: functional
How it was run: (§3)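 Ovariectomized female mice dosed orally with 110.3 nmol/kg in 0.5% carboxymethylcellulose once daily for 4 weeks, starting day 5 after surgery. Blood taken from the orbit the day after the last dose, stood 30 min, centrifuged 3000g for 20 min, serum stored at −20 °C. Calcium read by o-methylphenolphthalein complexone; phosphorus by molybdenum blue.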

Mus musculus [4] = test: Antiosteoporosis activity in ovariectomized ICR mouse assessed as phosphorous level in serum at 110.3 nmol/kg, po treated for 4 weeks measured after 1 day of last treatment by molybdenum blue method; assay type: functional; how it was run: as §3
Mus musculus [5] = test: Antiosteoporosis activity in ovariectomized ICR mouse assessed as mineral content in femur at 110.3 nmol/kg, po treated for 4 weeks measured after 1 day of last treatment; assay type: functional; how it was run: as §1
Mus musculus [6] = test: Antiosteoporosis activity in ovariectomized ICR mouse assessed as weight of dry femur at 110.3 nmol/kg, po treated for 4 weeks measured after 1 day of last treatment; assay type: functional
How it was run: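 Left femur taken the day after the last dose, cleaned of muscle, length measured, defatted in chloroform–methanol (2:1, 2×3 h), dried 120 °C 6 h and weighed, ashed 800 °C 8 h and weighed. Mineral content = ash/dry weight; femur ash dissolved in 6 N HCl, diluted, calcium by o-methylphenolphthalein complexone. n = 12.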

Mus musculus [7] = test: Toxicity in ovariectomized ICR mouse assessed as spleen weight at 110.3 nmol/kg, po treated for 4 weeks measured after 1 day of last treatment; assay type: organism-based; details: in vivo, 24 h; how it was run: as §2
Mus musculus [8] = test: Toxicity in ovariectomized ICR mouse assessed as effect on tail bleeding time at 110.3 nmol/kg, po treated for 4 weeks measured after 30 mins of last treatment; assay type: organism-based; details: in vivo, 0.5 h
How it was run: (§4)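 OVX mice received 110.3 nmol/kg orally in 0.5% carboxymethylcellulose daily for 4 weeks. At 30 and 90 min after the last dose, a 2 mm tail cut was made with the mouse in a tube holder; blood was blotted every 30 s until bleeding stopped, and the time was recorded as bleeding time.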

Mus musculus [9] = test: Antiosteoporosis activity in ovariectomized ICR mouse assessed as weight of femur ash at 110.3 nmol/kg, po treated for 4 weeks measured after 1 day of last treatment; assay type: functional; how it was run: as §1
Mus musculus [10] = test: Toxicity in ovariectomized ICR mouse assessed as liver weight at 110.3 nmol/kg, po treated for 4 weeks measured after 1 day of last treatment; assay type: organism-based; details: in vivo, 24 h; how it was run: as §2
Mus musculus [11] = test: Toxicity in ovariectomized ICR mouse assessed as lung weight at 110.3 nmol/kg, po treated for 4 weeks measured after 1 day of last treatment; assay type: organism-based; details: in vivo, 24 h; how it was run: as §2
Mus musculus [12] = test: Toxicity in ovariectomized ICR mouse assessed as effect on tail bleeding time at 110.3 nmol/kg, po treated for 4 weeks measured after 90 mins of last treatment; assay type: organism-based; details: in vivo, 1.5 h; how it was run: as §4
Mus musculus [13] = test: Antiosteoporosis activity in ovariectomized ICR mouse assessed as length of femur at 110.3 nmol/kg, po treated for 4 weeks measured after 1 day of last treatment; assay type: functional; how it was run: as §1
Mus musculus [14] = test: Toxicity in ovariectomized ICR mouse assessed as kidney weight at 110.3 nmol/kg, po treated for 4 weeks measured after 1 day of last treatment; assay type: organism-based; details: in vivo, 24 h
Mus musculus [15] = test: Antiosteoporosis activity in ovariectomized ICR mouse assessed as phosphorous content in femur at 110.3 nmol/kg, po treated for 4 weeks measured after 1 day of last treatment by molybdenum blue method; assay type: functional

C[C@]12CC[C@@H]3c4ccc(O)cc4CC[C@H]3[C@@H]1CC[C@@H]2OC(=O)CCC(=O)N[C@@H](CCCNC(=N)N)C(=O)NCC(=O)N[C@@H](CC(=O)O)C(=O)N[C@@H](Cc1ccccc1)C(=O)O ({Succinyl(O17-estradiol)}-RGDF-OH)
Activity (Mus musculus [1]): 59.36% | Activity (Mus musculus [2]): 0.06 g | Activity (Mus musculus [3]): 3.21 mM | Activity (Mus musculus [4]): 3.01 mM | Activity (Mus musculus [5]): 0.605% | Activity (Mus musculus [6]): 54 mg | Activity (Mus musculus [7]): 0.135 g | Time (Mus musculus [8]): 576 s | Activity (Mus musculus [9]): 33.87 mg | Activity (Mus musculus [10]): 1.266 g | Activity (Mus musculus [11]): 0.109 g | Time (Mus musculus [12]): 568 s | Activity (Mus musculus [13]): 1.64 cm | Activity (Mus musculus [14]): 0.16 g | Activity (Mus musculus [15]): 20.56%

C[C@]12CC[C@@H]3c4ccc(O)cc4CC[C@H]3[C@@H]1CC[C@@H]2OC(=O)CCC(=O)N[C@@H](CCCNC(=N)N)C(=O)NCC(=O)N[C@@H](CC(=O)O)C(=O)N[C@@H](CO)C(=O)O ({Succinyl(O17-estradiol)}-RGDS-OH)
Activity (Mus musculus [1]): 59.34% | Activity (Mus musculus [2]): 0.063 g | Activity (Mus musculus [3]): 3.18 mM | Activity (Mus musculus [4]): 3.01 mM | Activity (Mus musculus [5]): 0.604% | Activity (Mus musculus [6]): 53.78 mg | Activity (Mus musculus [7]): 0.15 g | Time (Mus musculus [8]): 575 s | Activity (Mus musculus [9]): 34.17 mg | Activity (Mus musculus [10]): 1.537 g | Activity (Mus musculus [11]): 0.12 g | Time (Mus musculus [12]): 561 s | Activity (Mus musculus [13]): 1.659 cm | Activity (Mus musculus [14]): 0.182 g | Activity (Mus musculus [15]): 20.37%

C[C@]12CC[C@@H]3c4ccc(O)cc4CC[C@H]3[C@@H]1CC[C@@H]2OC(=O)CCC(=O)N[C@@H](CCCNC(=N)N)C(=O)NCC(=O)N[C@@H](CC(=O)O)C(=O)N[C@@H](CO)C(=O)N[C@@H](CCCNC(=N)N)C(=O)NCC(=O)N[C@@H](CC(=O)O)C(=O)N[C@@H](CO)C(=O)O ({Succinyl(O17-estradiol)}-RGDSRGDS-OH)
Activity (Mus musculus [1]): 65.16% | Activity (Mus musculus [2]): 0.065 g | Activity (Mus musculus [3]): 3 mM | Activity (Mus musculus [4]): 2.6 mM | Activity (Mus musculus [5]): 0.625% | Activity (Mus musculus [6]): 56.41 mg | Activity (Mus musculus [7]): 0.149 g | Time (Mus musculus [8]): 562 s | Activity (Mus musculus [9]): 36.48 mg | Activity (Mus musculus [10]): 1.479 g | Activity (Mus musculus [11]): 0.116 g | Time (Mus musculus [12]): 556 s | Activity (Mus musculus [13]): 1.665 cm | Activity (Mus musculus [14]): 0.174 g | Activity (Mus musculus [15]): 21.4%

CC(C)[C@H](NC(=O)[C@H](CC(=O)O)NC(=O)CNC(=O)[C@H](CCCNC(=N)N)NC(=O)CCC(=O)O[C@H]1CC[C@H]2[C@@H]3CCc4cc(O)ccc4[C@H]3CC[C@]12C)C(=O)O ({Succinyl(O17-estradiol)}-RGDV-OH)
Activity (Mus musculus [1]): 57.49% | Activity (Mus musculus [2]): 0.064 g | Activity (Mus musculus [3]): 3.26 mM | Activity (Mus musculus [4]): 3.04 mM | Activity (Mus musculus [5]): 0.612% | Activity (Mus musculus [6]): 54.01 mg | Activity (Mus musculus [7]): 0.149 g | Time (Mus musculus [8]): 551 s | Activity (Mus musculus [9]): 33.7 mg | Activity (Mus musculus [10]): 1.55 g | Activity (Mus musculus [11]): 0.125 g | Time (Mus musculus [12]): 560 s | Activity (Mus musculus [13]): 1.672 cm | Activity (Mus musculus [14]): 0.178 g | Activity (Mus musculus [15]): 20.14%

C[C@]12CC[C@@H]3c4ccc(O)cc4CC[C@H]3[C@@H]1CC[C@@H]2O [ESTRADIOL]
Activity (Mus musculus [1]): 57.28% | Activity (Mus musculus [2]): 0.108 g | Activity (Mus musculus [3]): 3.24 mM | Activity (Mus musculus [4]): 3.01 mM | Activity (Mus musculus [5]): 0.608% | Activity (Mus musculus [7]): 0.144 g | Time (Mus musculus [8]): 417 s | Activity (Mus musculus [9]): 32.22 mg | Activity (Mus musculus [10]): 1.552 g | Activity (Mus musculus [11]): 0.12 g | Time (Mus musculus [12]): 441 s | Activity (Mus musculus [13]): 1.642 cm | Activity (Mus musculus [14]): 0.173 g | Activity (Mus musculus [15]): 19.81%

Reference: ChEMBL document CHEMBL1137729, “Synthesis, evaluation and 3D QSAR analysis of novel estradiol-RGD octapeptide conjugates with oral anti-osteoporosis activity” (Eur J Med Chem, 2009)
